Consider nine molecules from ChEMBL document CHEMBL5120972, “Small-Molecule Inhibitors of the MLL1 CXXC Domain, an Epigenetic Reader of DNA Methylation” (ACS Med Chem Lett, 2022).

Assay [1] is described as follows: Inhibition of GST-tagged human MLL1 Cys1188Ala mutant (1147 to 1203 residues) expressed in Escherichia coli BL21 cells incubated for 30 mins by fluorescence polarization assay. (Polarisation of emitted light reports the rotation of a fluorescent probe.)
Assay [2] concerns the target Methylcytosine dioxygenase TET1 (Homo sapiens, UniProt Q8NFU7). Briefly: Inhibition of GST-tagged human TET1 (583 to 633 residues) expressed in Escherichia coli BL21 cells incubated for 30 mins by fluorescence polarization assay. In outline: (§1)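 Competition fluorescence polarization assay. CXXC domain protein is held at 2× its own KD. All domains are expressed and purified by the same method. Standard deviations come from three separate measurements.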

Assay [3] addresses Methylcytosine dioxygenase TET3 (Homo sapiens, UniProt O43151). Briefly: Inhibition of GST-tagged human TET3 ([…] residues) expressed in Escherichia coli BL21 cell incubated for 30 mins by fluorescence polarization assay. In outline: as §1
The target of assay [4] is T1, CXXC-type zinc finger protein 4 (Homo sapiens, UniProt Q9H2H0).
T1 sequence (Q9H2H0 whole entry): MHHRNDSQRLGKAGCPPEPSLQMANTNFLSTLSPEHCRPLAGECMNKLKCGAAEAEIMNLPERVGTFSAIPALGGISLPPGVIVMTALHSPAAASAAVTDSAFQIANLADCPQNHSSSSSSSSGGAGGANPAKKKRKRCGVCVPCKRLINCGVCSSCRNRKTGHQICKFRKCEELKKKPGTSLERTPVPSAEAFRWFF
Briefly: Inhibition of GST-tagged human IDAX (130 to 181 residues) expressed in Escherichia coli BL21 cells incubated for 30 mins by fluorescence polarization assay. In outline:
as §1

Assay [5] addresses T2, F-box/LRR-repeat protein 19 (Homo sapiens, UniProt Q6PCT2).
T2 sequence (Q6PCT2 whole entry): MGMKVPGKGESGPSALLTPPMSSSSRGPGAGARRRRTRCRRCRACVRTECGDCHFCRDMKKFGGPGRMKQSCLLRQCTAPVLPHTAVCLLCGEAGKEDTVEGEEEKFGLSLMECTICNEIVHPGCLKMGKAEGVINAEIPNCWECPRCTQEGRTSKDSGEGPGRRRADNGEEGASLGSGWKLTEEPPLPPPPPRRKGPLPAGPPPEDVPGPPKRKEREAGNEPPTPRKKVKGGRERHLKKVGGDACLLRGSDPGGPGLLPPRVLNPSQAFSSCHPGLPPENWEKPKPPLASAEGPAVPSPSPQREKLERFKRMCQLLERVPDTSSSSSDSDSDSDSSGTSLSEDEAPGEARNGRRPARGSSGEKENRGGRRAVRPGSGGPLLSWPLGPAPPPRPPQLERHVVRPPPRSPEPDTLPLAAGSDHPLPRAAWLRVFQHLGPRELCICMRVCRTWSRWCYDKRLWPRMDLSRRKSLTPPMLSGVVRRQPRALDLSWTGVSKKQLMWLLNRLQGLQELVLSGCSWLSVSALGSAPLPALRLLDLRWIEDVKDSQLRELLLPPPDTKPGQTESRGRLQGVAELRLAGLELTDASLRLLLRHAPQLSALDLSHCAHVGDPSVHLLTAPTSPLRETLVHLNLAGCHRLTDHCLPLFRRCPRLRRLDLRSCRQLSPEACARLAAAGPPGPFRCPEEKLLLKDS
Briefly: Inhibition of GST-tagged human FBXL19 (31 to 86 residues) expressed in Escherichia coli BL21 cells incubated for 30 mins by fluorescence polarization assay. The method, boiled down: as §1

Methylcytosine dioxygenase TET3, sequence (O43151 whole entry): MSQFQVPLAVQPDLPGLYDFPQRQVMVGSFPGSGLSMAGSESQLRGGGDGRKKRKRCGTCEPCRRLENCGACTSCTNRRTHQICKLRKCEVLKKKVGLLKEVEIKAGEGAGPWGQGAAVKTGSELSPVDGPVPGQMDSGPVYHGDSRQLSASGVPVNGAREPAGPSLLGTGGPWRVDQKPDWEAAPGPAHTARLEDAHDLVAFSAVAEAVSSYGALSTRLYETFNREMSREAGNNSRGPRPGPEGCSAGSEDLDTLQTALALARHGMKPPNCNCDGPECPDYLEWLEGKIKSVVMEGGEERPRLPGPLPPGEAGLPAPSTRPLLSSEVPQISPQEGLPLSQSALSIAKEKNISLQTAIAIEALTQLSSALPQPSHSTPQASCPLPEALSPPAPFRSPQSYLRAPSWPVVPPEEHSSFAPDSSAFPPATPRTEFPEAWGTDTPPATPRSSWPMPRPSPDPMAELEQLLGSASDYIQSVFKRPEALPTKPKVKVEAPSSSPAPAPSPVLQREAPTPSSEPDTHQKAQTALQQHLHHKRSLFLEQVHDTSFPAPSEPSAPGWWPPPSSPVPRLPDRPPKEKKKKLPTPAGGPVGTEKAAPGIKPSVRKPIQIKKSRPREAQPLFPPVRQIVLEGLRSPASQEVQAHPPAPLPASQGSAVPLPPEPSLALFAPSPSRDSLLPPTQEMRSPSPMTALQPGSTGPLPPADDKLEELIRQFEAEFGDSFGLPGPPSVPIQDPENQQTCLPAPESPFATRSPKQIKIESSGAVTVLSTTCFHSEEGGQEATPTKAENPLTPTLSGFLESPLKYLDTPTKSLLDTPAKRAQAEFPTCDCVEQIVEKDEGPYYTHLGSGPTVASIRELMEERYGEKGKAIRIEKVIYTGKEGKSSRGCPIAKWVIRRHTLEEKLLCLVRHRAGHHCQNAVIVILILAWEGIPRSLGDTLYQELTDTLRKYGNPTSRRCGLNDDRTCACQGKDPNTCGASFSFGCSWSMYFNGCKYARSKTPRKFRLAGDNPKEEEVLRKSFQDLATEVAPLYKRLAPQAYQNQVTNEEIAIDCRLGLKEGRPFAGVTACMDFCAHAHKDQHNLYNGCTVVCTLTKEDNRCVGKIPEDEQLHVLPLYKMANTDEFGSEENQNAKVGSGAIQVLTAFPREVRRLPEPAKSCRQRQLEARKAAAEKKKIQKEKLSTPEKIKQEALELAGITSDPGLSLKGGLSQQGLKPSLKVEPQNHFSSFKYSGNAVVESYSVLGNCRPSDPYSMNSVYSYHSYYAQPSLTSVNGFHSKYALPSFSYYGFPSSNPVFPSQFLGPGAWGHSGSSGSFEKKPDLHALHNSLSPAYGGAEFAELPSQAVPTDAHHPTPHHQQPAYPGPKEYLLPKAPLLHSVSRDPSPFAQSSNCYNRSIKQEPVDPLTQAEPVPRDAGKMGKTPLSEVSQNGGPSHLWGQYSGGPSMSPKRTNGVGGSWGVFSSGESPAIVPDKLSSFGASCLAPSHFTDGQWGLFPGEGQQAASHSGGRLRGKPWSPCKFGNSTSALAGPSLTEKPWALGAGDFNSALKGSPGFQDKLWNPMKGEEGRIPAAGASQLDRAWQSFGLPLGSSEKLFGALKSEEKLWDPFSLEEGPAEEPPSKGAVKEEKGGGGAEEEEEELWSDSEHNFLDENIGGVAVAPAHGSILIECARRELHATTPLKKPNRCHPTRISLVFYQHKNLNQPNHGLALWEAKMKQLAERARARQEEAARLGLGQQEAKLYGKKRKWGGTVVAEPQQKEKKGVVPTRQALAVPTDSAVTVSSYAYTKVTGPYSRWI
Methylcytosine dioxygenase TET1, sequence (Q8NFU7 whole entry, the tested form may be a part): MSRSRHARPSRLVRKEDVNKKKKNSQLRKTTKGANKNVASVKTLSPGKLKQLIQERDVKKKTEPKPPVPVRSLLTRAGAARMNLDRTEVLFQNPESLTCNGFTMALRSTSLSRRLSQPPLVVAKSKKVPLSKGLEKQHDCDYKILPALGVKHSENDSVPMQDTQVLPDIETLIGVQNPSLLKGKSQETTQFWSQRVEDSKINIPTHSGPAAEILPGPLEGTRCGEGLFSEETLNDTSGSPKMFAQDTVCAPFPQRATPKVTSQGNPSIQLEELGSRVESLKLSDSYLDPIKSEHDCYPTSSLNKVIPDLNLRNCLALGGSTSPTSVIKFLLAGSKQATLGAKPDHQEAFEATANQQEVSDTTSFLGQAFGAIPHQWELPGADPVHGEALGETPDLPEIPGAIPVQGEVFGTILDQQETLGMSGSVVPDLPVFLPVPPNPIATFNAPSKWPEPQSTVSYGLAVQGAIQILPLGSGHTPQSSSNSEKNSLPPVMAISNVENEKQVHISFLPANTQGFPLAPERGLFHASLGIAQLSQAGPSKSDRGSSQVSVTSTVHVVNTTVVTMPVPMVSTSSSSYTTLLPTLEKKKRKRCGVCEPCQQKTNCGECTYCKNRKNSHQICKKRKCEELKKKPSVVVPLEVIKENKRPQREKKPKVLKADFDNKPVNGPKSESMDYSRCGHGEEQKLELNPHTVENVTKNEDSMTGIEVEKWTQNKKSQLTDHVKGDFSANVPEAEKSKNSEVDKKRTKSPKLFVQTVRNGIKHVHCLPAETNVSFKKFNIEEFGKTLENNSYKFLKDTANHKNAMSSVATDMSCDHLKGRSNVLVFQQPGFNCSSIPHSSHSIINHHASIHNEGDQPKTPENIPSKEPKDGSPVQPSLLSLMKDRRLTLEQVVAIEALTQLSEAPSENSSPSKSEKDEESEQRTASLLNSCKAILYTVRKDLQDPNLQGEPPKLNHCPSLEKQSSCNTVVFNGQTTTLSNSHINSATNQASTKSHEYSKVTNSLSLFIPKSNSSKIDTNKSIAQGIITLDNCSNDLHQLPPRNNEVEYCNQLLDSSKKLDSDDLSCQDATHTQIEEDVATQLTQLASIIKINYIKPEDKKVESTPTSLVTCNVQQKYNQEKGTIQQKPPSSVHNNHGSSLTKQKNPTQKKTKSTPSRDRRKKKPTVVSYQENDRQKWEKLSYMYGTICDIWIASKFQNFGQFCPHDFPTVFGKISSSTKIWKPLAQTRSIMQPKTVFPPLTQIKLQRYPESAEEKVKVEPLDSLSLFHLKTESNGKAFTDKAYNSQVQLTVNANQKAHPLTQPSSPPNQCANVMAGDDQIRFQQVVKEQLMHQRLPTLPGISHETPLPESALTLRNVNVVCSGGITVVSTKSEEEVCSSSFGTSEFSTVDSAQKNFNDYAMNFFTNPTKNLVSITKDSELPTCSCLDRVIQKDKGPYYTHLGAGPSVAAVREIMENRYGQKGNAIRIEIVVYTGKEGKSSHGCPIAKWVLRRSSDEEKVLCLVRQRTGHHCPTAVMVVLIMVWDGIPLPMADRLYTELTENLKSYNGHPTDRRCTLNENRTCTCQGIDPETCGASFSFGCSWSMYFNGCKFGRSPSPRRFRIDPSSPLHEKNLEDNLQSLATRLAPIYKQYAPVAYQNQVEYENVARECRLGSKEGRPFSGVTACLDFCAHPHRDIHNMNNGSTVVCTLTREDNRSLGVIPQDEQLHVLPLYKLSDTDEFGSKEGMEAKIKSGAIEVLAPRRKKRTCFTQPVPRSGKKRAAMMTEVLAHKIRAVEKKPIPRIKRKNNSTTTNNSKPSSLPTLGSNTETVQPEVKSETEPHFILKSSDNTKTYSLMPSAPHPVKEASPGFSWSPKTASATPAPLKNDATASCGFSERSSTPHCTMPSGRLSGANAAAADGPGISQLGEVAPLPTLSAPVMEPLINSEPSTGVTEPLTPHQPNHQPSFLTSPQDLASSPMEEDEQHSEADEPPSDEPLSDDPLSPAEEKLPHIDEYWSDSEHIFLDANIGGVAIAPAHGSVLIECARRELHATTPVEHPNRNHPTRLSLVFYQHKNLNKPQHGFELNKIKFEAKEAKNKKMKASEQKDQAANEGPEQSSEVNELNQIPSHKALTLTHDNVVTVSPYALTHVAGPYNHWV

Usually IC50 stands for the concentration that inhibits the measured activity by half. A high value points to a need for much substance. Turning to `C=CC(=O)N1CCC(c2ccc(OCC)cc2)(c2nnn[nH]2)CC1`, the IC50 is 104 µM in assay [1]; 24 µM in assay [2]; 21 µM in assay [3]; 8.9 µM in assay [4]; 10.9 µM in assay [5].

As for `C=CC(=O)N1CCC(C(=O)O)(c2ccc(OC)cc2)CC1`, the IC50 is 51 µM in assay [1]; 81 µM in assay [2]; 30 µM in assay [3]; 35 µM in assay [4]; 17 µM in assay [5].

Take `C=CC(=O)N1CCC(C(=O)O)(c2ccc(OCC)cc2)CC1`: the IC50 in assay [1] turned out to be 15.4 µM; in assay [2], 6.3 µM; in assay [3], 5.8 µM; in assay [4], 1.2 µM; in assay [5], 2.4 µM.

As for `C=CC(=O)N1CCC(C(=O)NS(=O)(=O)c2ccccc2)(c2ccccc2)CC1`, the IC50 is 52 µM in assay [1]; 107 µM in assay [2]; 33 µM in assay [3]; 23 µM in assay [4]; 21.7 µM in assay [5].

Turning to `C=CC(=O)N1CCC(c2cccc(OCC)c2)(c2nnn[nH]2)CC1`, the IC50 in assay [1] came to 43 µM; in assay [2], 10.7 µM; in assay [3], 7 µM; in assay [4], 2.2 µM; in assay [5], 2.6 µM.

In the case of `C=CC(=O)N1CCC(C(=O)O)(c2ccc(Cl)cc2)CC1`, the IC50 in assay [1] was 108 µM; in assay [2] it was 166 µM; in assay [3], 48 µM; in assay [4], 33 µM; in assay [5], 31 µM.

As to `C=CC(=O)N1CCC(c2ccccc2)(c2nnn[nH]2)CC1`, the IC50 in assay [1] worked out at 20 µM; in assay [2], 11 µM; in assay [3], 5.5 µM; in assay [4], 2.4 µM; in assay [5], 3.1 µM.

As for `C=CC(=O)N1CCC(C(=O)O)(c2ccccc2)CC1`, the IC50 in assay [1] came to 3.6 µM; in assay [2], 11.3 µM; in assay [3], 5.1 µM; in assay [4] it was 4 µM; in assay [5], 1.8 µM.

As for `C=CC(=O)N1CCC(c2ccc(OC)cc2)(c2nnn[nH]2)CC1`, the IC50 in assay [1] amounted to 59 µM; in assay [2] it was 31 µM; in assay [3], 15.5 µM; in assay [4] it was 8.3 µM; in assay [5], 8.9 µM.
